ChEMBL document CHEMBL5058577, “EUbOPEN Chemogenomics Library 2 (Multiplex)” (2022)

Tested on: HEK-293T
Assay: Multiplex assay against HEK293T
Assay type: toxicity, cell-based
Settings: human
Method in brief: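 Live cells carried four stains from seeding: Hoechst33342, BioTracker Green Microtubule Cytoskeleton Dye, MitoTracker Red and Annexin V Alexa Fluor 680. They were imaged on a CQ1 microscope at 37°C and 5% CO2 after compound addition. Using CellPathfinder machine-learning gating, cells were split into Hoechst high-intensity objects or normal cells, normal cells into healthy, pyknosed or fragmented nuclei, and pyknosed cells into mitotic or apoptotic; tubulin, mitochondrial-mass and membrane-permeability phenotypes are per cents of healthy-nucleus cells.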

[1] = 12 h, 1 µM, compound concentration 1 uM, replicate 1
[2] = 12 h, 1 µM, compound concentration 1 uM, replicate 2
[3] = 12 h, 10 µM, compound concentration 10 uM, replicate 1
[4] = 12 h, 10 µM, compound concentration 10 uM, replicate 2
[5] = 24 h, 1 µM, compound concentration 1 uM, replicate 1
[6] = 24 h, 1 µM, compound concentration 1 uM, replicate 2
[7] = 24 h, 10 µM, compound concentration 10 uM, replicate 1
[8] = 24 h, 10 µM, compound concentration 10 uM, replicate 2
[9] = 48 h, 1 µM, compound concentration 1 uM, replicate 1
[10] = 48 h, 1 µM, compound concentration 1 uM, replicate 2
[11] = 48 h, 10 µM, compound concentration 10 uM, replicate 1
[12] = 48 h, 10 µM, compound concentration 10 uM, replicate 2

With CN1CCN2c3ccccc3Cc3ccccc3C2C1.Cl (centres undefined) [MIANSERIN HYDROCHLORIDE] the “Population Apoptotic (%)” value [1] was 23%, the “Population Fragmented Nuclei (%)” value [1] was 5% and the “Population Healthy Nuclei (%)” value [1] was 79%. For the same compound, the “Population Hoechst High Intensity Objects (%)” value [1] was 5%, the “Population Membrane Permeable-Phenotype (%)” value [1] was 0% and the “Population Mitochondria Different-Phenotype (%)” value [1] was 36%. The “Population Mitotic Cells (%)” value [1] was 76%, the “Population Normal (%)” value [1] was 94% and the “Population Pyknosed Nuclei (%)” value [1] was 14%. The “Population Tubulin-Different-Phenotype (%)” value [1] was 21%, the “Total Cell Count” value [1] was 338 and the “Population Apoptotic (%)” value [2] was 46%. The “Population Fragmented Nuclei (%)” value [2] was 7%, the “Population Healthy Nuclei (%)” value [2] was 77% and the “Population Hoechst High Intensity Objects (%)” value [2] was 10%. For the same compound, the “Population Mitochondria Different-Phenotype (%)” value [2] was 63%, the “Population Mitotic Cells (%)” value [2] was 53% and the “Population Normal (%)” value [2] was 89%. For the same compound, the “Population Tubulin-Different-Phenotype (%)” value [2] was 17%, the “Total Cell Count” value [2] was 376 and the “Population Apoptotic (%)” value [3] was 34%. For the same compound, the “Population Fragmented Nuclei (%)” value [3] was 5%, the “Population Healthy Nuclei (%)” value [3] was 81% and the “Population Hoechst High Intensity Objects (%)” value [3] was 9%. The “Population Membrane Permeable-Phenotype (%)” value [3] was 1%, the “Population Mitochondria Different-Phenotype (%)” value [3] was 45% and the “Population Mitotic Cells (%)” value [3] was 65%. The “Population Normal (%)” value [3] was 90%, the “Population Pyknosed Nuclei (%)” value [3] was 13% and the “Population Tubulin-Different-Phenotype (%)” value [3] was 40%. The “Total Cell Count” value [3] was 410, the “Population Apoptotic (%)” value [4] was 42% and the “Population Healthy Nuclei (%)” value [4] was 85%. For the same compound, the “Population Hoechst High Intensity Objects (%)” value [4] was 4%, the “Population Membrane Permeable-Phenotype (%)” value [4] was 0% and the “Population Mitochondria Different-Phenotype (%)” value [4] was 53%. The “Population Mitotic Cells (%)” value [4] was 57%, the “Population Normal (%)” value [4] was 95% and the “Population Pyknosed Nuclei (%)” value [4] was 8%. For the same compound, the “Population Tubulin-Different-Phenotype (%)” value [4] was 28%, the “Total Cell Count” value [4] was 491 and the “Population Apoptotic (%)” value [5] was 22%. The “Population Fragmented Nuclei (%)” value [5] was 9%, the “Population Healthy Nuclei (%)” value [5] was 80% and the “Population Hoechst High Intensity Objects (%)” value [5] was 1%. The “Population Membrane Permeable-Phenotype (%)” value [5] was 0%, the “Population Mitochondria Different-Phenotype (%)” value [5] was 21% and the “Population Mitotic Cells (%)” value [5] was 77%. The “Population Normal (%)” value [5] was 98%, the “Population Pyknosed Nuclei (%)” value [5] was 10% and the “Population Tubulin-Different-Phenotype (%)” value [5] was 14%. For the same compound, the “Total Cell Count” value [5] was 479, the “Population Apoptotic (%)” value [6] was 26% and the “Population Fragmented Nuclei (%)” value [6] was 10%. The “Population Hoechst High Intensity Objects (%)” value [6] was 8%, the “Population Mitochondria Different-Phenotype (%)” value [6] was 37% and the “Population Mitotic Cells (%)” value [6] was 73%. For the same compound, the “Population Normal (%)” value [6] was 91%, the “Population Pyknosed Nuclei (%)” value [6] was 9% and the “Population Tubulin-Different-Phenotype (%)” value [6] was 16%. The “Total Cell Count” value [6] was 486, the “Population Apoptotic (%)” value [7] was 24% and the “Population Fragmented Nuclei (%)” value [7] was 8%. For the same compound, the “Population Healthy Nuclei (%)” value [7] was 77%, the “Population Hoechst High Intensity Objects (%)” value [7] was 5% and the “Population Membrane Permeable-Phenotype (%)” value [7] was 0%. For the same compound, the “Population Mitochondria Different-Phenotype (%)” value [7] was 31%, the “Population Mitotic Cells (%)” value [7] was 75% and the “Population Normal (%)” value [7] was 94%. The “Population Pyknosed Nuclei (%)” value [7] was 14%, the “Population Tubulin-Different-Phenotype (%)” value [7] was 34% and the “Total Cell Count” value [7] was 486. For the same compound, the “Population Apoptotic (%)” value [8] was 32%, the “Population Fragmented Nuclei (%)” value [8] was 5% and the “Population Healthy Nuclei (%)” value [8] was 84%. For the same compound, the “Population Hoechst High Intensity Objects (%)” value [8] was 3%, the “Population Mitochondria Different-Phenotype (%)” value [8] was 36% and the “Population Mitotic Cells (%)” value [8] was 67%. The “Population Normal (%)” value [8] was 96%, the “Population Pyknosed Nuclei (%)” value [8] was 10% and the “Population Tubulin-Different-Phenotype (%)” value [8] was 21%. For the same compound, the “Total Cell Count” value [8] was 612, the “Population Apoptotic (%)” value [9] was 13% and the “Population Fragmented Nuclei (%)” value [9] was 15%. The “Population Healthy Nuclei (%)” value [9] was 77%, the “Population Hoechst High Intensity Objects (%)” value [9] was 1% and the “Population Membrane Permeable-Phenotype (%)” value [9] was 1%. The “Population Mitochondria Different-Phenotype (%)” value [9] was 15%, the “Population Mitotic Cells (%)” value [9] was 86% and the “Population Normal (%)” value [9] was 98%. The “Population Pyknosed Nuclei (%)” value [9] was 6%, the “Population Tubulin-Different-Phenotype (%)” value [9] was 9% and the “Total Cell Count” value [9] was 812. For the same compound, the “Population Apoptotic (%)” value [10] was 37%, the “Population Fragmented Nuclei (%)” value [10] was 16% and the “Population Healthy Nuclei (%)” value [10] was 78%. For the same compound, the “Population Hoechst High Intensity Objects (%)” value [10] was 3%, the “Population Membrane Permeable-Phenotype (%)” value [10] was 0% and the “Population Mitochondria Different-Phenotype (%)” value [10] was 18%. For the same compound, the “Population Mitotic Cells (%)” value [10] was 62%, the “Population Normal (%)” value [10] was 96% and the “Population Pyknosed Nuclei (%)” value [10] was 4%. The “Total Cell Count” value [10] was 761, the “Population Apoptotic (%)” value [11] was 24% and the “Population Fragmented Nuclei (%)” value [11] was 14%. For the same compound, the “Population Healthy Nuclei (%)” value [11] was 76%, the “Population Hoechst High Intensity Objects (%)” value [11] was 2% and the “Population Membrane Permeable-Phenotype (%)” value [11] was 0%. The “Population Mitochondria Different-Phenotype (%)” value [11] was 18%, the “Population Mitotic Cells (%)” value [11] was 75% and the “Population Normal (%)” value [11] was 97%. The “Population Pyknosed Nuclei (%)” value [11] was 8%, the “Population Tubulin-Different-Phenotype (%)” value [11] was 17% and the “Total Cell Count” value [11] was 702. For the same compound, the “Population Apoptotic (%)” value [12] was 35%, the “Population Healthy Nuclei (%)” value [12] was 79% and the “Population Hoechst High Intensity Objects (%)” value [12] was 1%. For the same compound, the “Population Membrane Permeable-Phenotype (%)” value [12] was 1%, the “Population Mitochondria Different-Phenotype (%)” value [12] was 14% and the “Population Mitotic Cells (%)” value [12] was 64%. The “Population Normal (%)” value [12] was 98%, the “Population Pyknosed Nuclei (%)” value [12] was 6% and the “Population Tubulin-Different-Phenotype (%)” value [12] was 11%. For the same compound, the “Total Cell Count” value [12] was 860.
